In ChEMBL document CHEMBL1154334, “Effect of the structure of adenosine mimic of bisubstrate-analog inhibitors on their activity towards basophilic protein kinases” (Bioorg Med Chem Lett, 2009):

Legend:
[1] = target: cAMP-dependent protein kinase catalytic subunit alpha (Homo sapiens, UniProt P17612); test: Inhibition of PKACalpha in presence of 100 uM ATP; settings: read-out: IC50
Procedure, shortened: (§1)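 Kinetic phosphorylation assays with PKA catalytic subunit (PKAc) or PKB catalytic subunit (PKBc) at fixed ATP. ATP Km values taken as 20 for PKAc and 100 for PKBc.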

[2] = target: RAC-gamma serine/threonine-protein kinase (Homo sapiens, UniProt Q9Y243); test: Inhibition of PKBgamma in presence of 100 uM ATP; procedure, shortened: as §1
RAC-gamma serine/threonine-protein kinase, sequence (Q9Y243 whole entry): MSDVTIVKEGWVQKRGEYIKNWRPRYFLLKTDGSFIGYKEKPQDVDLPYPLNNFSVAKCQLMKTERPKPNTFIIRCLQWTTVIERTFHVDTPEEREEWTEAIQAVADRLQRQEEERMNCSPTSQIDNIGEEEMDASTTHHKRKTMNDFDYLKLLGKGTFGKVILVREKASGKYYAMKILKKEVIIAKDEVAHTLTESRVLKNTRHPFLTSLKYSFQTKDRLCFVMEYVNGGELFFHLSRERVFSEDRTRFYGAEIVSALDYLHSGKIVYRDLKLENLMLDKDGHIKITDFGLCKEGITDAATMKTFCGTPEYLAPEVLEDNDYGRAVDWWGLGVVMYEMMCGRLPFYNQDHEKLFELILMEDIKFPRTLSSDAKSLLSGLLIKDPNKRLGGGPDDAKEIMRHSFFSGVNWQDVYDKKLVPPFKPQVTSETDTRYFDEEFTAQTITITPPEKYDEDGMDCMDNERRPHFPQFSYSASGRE

[3] = target: Rho-associated protein kinase 2 (Homo sapiens, UniProt O75116); test: Displacement of ARC583 from ROCK2
Rho-associated protein kinase 2, sequence (O75116 whole entry): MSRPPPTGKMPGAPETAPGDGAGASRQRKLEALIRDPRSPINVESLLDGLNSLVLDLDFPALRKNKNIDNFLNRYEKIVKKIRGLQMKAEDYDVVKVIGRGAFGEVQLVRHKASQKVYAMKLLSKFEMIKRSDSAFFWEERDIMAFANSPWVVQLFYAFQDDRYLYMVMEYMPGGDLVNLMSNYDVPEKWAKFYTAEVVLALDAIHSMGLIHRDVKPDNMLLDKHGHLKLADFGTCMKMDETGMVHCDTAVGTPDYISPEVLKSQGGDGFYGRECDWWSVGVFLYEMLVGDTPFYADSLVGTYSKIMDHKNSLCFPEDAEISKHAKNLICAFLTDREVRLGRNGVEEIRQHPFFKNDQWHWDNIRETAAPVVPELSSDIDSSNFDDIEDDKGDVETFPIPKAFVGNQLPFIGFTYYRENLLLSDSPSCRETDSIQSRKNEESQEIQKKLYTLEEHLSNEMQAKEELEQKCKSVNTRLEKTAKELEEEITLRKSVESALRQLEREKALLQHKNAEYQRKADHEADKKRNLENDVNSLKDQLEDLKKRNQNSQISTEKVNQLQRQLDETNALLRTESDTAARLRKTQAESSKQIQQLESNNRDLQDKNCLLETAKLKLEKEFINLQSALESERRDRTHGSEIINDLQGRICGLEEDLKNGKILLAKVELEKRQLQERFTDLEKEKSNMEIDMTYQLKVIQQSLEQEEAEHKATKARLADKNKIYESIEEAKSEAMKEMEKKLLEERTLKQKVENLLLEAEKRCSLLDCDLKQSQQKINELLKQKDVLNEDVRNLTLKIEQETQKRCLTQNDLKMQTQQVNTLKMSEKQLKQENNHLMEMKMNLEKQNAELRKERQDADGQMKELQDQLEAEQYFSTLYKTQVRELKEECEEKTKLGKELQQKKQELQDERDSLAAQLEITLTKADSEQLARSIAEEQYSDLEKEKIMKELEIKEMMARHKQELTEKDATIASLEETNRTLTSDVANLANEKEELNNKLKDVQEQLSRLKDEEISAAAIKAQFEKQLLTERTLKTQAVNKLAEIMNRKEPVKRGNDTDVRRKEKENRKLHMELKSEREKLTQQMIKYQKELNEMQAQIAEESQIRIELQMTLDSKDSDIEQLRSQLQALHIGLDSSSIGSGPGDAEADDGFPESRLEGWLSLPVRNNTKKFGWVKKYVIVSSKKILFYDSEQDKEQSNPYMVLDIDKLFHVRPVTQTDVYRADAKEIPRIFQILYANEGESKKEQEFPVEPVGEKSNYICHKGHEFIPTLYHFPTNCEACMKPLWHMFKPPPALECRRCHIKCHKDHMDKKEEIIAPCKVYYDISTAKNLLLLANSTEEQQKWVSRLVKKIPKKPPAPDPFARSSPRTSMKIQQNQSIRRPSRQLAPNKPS

IC50 [1] [µM] | IC50 [2] [µM] | Kd [3] [µM] | Structure (SMILES)
183 | 360 | 8 | NCCCC[C@@H](NC(=O)CCCCCNC(=O)c1ccccc1)C(=O)NCCCCCC(=O)N[C@H](CCCN=C(N)N)C(=O)N[C@H](CCCN=C(N)N)C(N)=O
23 | 28 | 0.177 | NCCCC[C@@H](NC(=O)CCCCCNC(=O)c1ccc(C(N)=O)cc1)C(=O)NCCCCCC(=O)N[C@H](CCCN=C(N)N)C(=O)N[C@H](CCCN=C(N)N)C(N)=O
240 | 900 | 6.1 | N=C(N)NCCC[C@@H](NC(=O)[C@@H](CCCNC(=N)N)NC(=O)CCCCCNC(=O)[C@@H](CCCCN)NC(=O)CCCCCNC(=O)Nc1ccc(C(N)=O)cc1)C(N)=O
